This is an account of results in ChEMBL document CHEMBL4028864 (J Med Chem, 2017).

≈ marks a conversion by molar mass, not a printed value.

The nature of data set [1]: Cytotoxicity against human AC10 cells assessed as cell viability at 100 uM after 24 hrs by CellTiter-Glo assay relative to control. The class given is cell-based. The conditions noted are these: read-out: Activity. A digest of the protocol:
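AC10 human cardiomyocytes seeded at 5000 cells/well the day before treatment. Cells were exposed for 24 h at 37 °C to a range of 0.315–100 μM final (0.5% DMSO). Viability was read by CellTiter-Glo luminescence.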

The nature of data set [2]: Thermodynamic aqueous solubility of the compound at pH 7.4 after 3 hrs by UV absorbance based assay. The class given is physicochemical. The following applies: read-out: Therm_solubility. A digest of the protocol:
(§1)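 A 20 mM DMSO stock was diluted 1:100 into pH 7.4 PBS, then shaken at 250 rpm for 3 or 24 h at 22.5 ± 2.5 °C. The mixture was filtered and the filtrate diluted with acetonitrile/universal buffer. Absorbance was read at 310 nm against a 6.25–200 μM calibration curve, in triplicate.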

Data set [3] can be described thus: Thermodynamic aqueous solubility of the compound at pH 7.4 after 24 hrs by UV absorbance based assay. The class given is physicochemical. The following applies: read-out: Therm_solubility. The method in brief:
as §1

The next data set concerns the target Histone deacetylase 1 (Homo sapiens, UniProt Q13547). Description: Inhibition of C-terminal FLAG His tagged full length human recombinant HDAC1 (1 to 482 residues) expressed in baculovirus infected sf21 cells using RHKKAc as substrate in presence of ATP.
Data set [4] addresses T1, Tyrosine-protein kinase JAK3 (Homo sapiens, UniProt P52333).
T1 sequence (P52333 whole entry): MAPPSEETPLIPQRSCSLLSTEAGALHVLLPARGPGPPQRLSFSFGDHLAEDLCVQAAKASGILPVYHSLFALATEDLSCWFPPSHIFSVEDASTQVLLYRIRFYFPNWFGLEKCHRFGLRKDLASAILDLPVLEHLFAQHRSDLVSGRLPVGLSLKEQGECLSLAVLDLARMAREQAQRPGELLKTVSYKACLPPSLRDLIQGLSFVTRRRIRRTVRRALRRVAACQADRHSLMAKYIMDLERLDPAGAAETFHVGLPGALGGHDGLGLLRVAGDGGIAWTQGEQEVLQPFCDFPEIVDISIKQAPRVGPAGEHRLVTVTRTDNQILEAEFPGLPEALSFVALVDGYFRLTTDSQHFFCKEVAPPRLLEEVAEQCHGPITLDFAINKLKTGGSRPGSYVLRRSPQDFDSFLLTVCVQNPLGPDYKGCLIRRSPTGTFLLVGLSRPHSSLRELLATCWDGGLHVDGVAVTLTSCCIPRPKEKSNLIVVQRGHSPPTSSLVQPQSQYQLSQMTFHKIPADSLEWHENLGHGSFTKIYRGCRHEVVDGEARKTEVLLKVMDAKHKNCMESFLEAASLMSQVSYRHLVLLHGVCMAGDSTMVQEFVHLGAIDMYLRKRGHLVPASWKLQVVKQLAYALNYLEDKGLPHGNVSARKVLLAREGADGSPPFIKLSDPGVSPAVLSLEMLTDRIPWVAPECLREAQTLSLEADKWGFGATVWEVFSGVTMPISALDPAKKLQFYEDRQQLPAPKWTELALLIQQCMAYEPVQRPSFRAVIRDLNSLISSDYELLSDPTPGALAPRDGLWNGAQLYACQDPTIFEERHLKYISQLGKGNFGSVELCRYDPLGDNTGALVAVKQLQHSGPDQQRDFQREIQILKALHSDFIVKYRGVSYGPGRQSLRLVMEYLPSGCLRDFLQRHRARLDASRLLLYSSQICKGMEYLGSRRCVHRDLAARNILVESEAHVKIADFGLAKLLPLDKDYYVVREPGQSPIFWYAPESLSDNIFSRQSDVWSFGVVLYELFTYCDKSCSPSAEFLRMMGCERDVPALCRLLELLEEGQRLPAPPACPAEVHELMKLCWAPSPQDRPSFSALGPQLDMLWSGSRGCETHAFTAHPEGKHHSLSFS
Description: Inhibition of wild type human JAK3 (I781 to S1124 residues) expressed in mammalian cells assessed as residual activity at 1 uM by KINOMEscan assay relative to control. The conditions noted are these: read-out: Activity. The class given is cell-based.

Another data set has as its system OPM-2. Description: Antiproliferative activity against human OPM2 cells after 48 hrs by CellTiter-Glo luminescent assay. Type of data set: functional, cell-based. The conditions noted are these: OPM-2, 48 h.
The nature of data set [5]: Volume of distribution at steady state in Wistar rat at 1 mg/kg, iv by LC-MS/MS analysis. Type of data set: ADME, organism-based. The conditions noted are these: in vivo, read-out: Vdss. The method in brief:
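Wistar rats given a single 1 mg/kg iv dose. Plasma concentration–time profiles were plotted as mean ± SEM and sampled through 24 h postdose. Values were taken from the iv profile.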

Data set [6] can be described thus: Terminal half life in Wistar rat at 5 mg/kg, po administered via gavage by LC-MS/MS analysis. The following applies: in vivo, read-out: beta t1/2 (converted). The class given is ADME, organism-based. A digest of the protocol:
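Wistar rats given a single 5 mg/kg oral dose. Plasma concentration–time profiles were plotted as mean ± SEM and sampled through 24 h postdose.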

Data set [7] concerns Plasma. Description: Drug uptake in Wistar rat plasma at 5 mg/kg, po administered via gavage or 1 mg/kg, iv up to 2 hrs by LC-MS/MS analysis. Type of data set: ADME, organism-based. The conditions noted are these: in vivo. A digest of the protocol:
(§2)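 Wistar rats dosed once at 5 mg/kg po or 1 mg/kg iv. Plasma levels were followed as mean ± SEM over 24 h postdose and checked against the limit of quantitation at each time point.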

The test system of data set [8] is Plasma. Briefly: Drug uptake in Wistar rat plasma at 5 mg/kg, po administered via gavage or 1 mg/kg, iv after 4 to 24 hrs by LC-MS/MS analysis. Type of data set: ADME, organism-based. The following applies: in vivo. The method in brief:
as §2

Chain of Histone deacetylase 1 (Q13547 whole entry, the tested form may be a part): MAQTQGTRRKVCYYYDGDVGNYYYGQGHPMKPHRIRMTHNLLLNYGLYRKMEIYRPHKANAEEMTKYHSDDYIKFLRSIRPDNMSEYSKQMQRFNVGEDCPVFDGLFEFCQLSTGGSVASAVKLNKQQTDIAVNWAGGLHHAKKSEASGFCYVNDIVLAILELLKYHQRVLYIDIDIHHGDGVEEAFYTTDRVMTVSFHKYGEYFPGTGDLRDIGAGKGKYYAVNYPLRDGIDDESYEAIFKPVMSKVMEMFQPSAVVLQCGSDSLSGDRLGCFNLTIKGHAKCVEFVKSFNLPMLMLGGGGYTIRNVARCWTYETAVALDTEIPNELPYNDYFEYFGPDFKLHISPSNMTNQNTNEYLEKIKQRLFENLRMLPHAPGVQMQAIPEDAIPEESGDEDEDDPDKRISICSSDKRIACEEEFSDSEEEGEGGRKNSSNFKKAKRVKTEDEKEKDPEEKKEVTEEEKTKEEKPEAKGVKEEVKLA

For `O=C(CCCCCCn1cc(-c2ncnc3[nH]ccc23)cn1)NO`, the viability at 24 h, 100 µM in [1] stood at 56%. In addition, the solubility thermodynamic at 3 h in data set [2] came out at 66.2 µg/mL (≈ 202 µM). The solubility thermodynamic at 24 h in data set [3] was more than 73 µg/mL. Besides, the IC50 on Histone deacetylase 1 amounted to 0.0069 µM; with OPM-2, 2.16 µM. Moreover, the activity at 1 µM in [4] was 0.75%. Further, the Vd in data set [5] is 1.49 L/kg. Also, the half-life in data set [6] is 34.8 min. The Drug uptake entry was “Active” with Plasma [7] and “Not Active” in the data set on Plasma [8].
